For data set [1], the species on record is Rattus norvegicus. As to the kind of experiment: Displacement of [3H]BTX-B from VGSC site 2 in rat forebrain membranes at 40 uM incubated at 37 degC for 60 mins. The settings on record: Brain, Membrane. The format is cell membranes.
Data set [2] concerns Rattus norvegicus. Put plainly: Antinociceptive effect in Sprague-Dawley rat model of sciatic nerve constriction-induced neuropathic pain model assessed as […] to von Frey filaments applied to affected hind paw at 30 mg/kg, sc measured 2 hrs post dose. Also noted: dose 30 mg/kg. The format is functional, organism-based.
Data set [3] has as its system Rattus norvegicus. As to the kind of experiment: Anticonvulsant effect in Sprague-Dawley rat epileptic model assessed as increase in seizure thresholds at 50 mg/kg, po dosed before seizure induction by subcutaneous metrazol seizure threshold test. The format is functional, organism-based. Also noted: dose 50 mg/kg. Put shortly: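 Rats pretreated orally with 50 mg/kg of test compound, then seizures induced by subcutaneous Metrazol (scMET) injection; testing done through the NINDS anticonvulsant screening program.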

Data set [4] deals with Rattus norvegicus. Put plainly: Anticonvulsant effect in Sprague-Dawley rat epileptic model assessed as increase in seizure thresholds at 50 mg/kg, po dosed before seizure induction by maximal electroshock test. The data set is classed as functional, organism-based. Further details: dose 50 mg/kg.
The subject of data set [5] is Rattus norvegicus. As to the kind of experiment: Antinociceptive effect in Sprague-Dawley rat model of sciatic nerve constriction-induced neuropathic pain model assessed as reduction in threshold to von Frey filaments applied to affected hind paw at 100 mg/kg, sc measured 2 hrs post dose. The data set is classed as functional, organism-based. Also noted: dose 100 mg/kg. A digest of the protocol: (§1)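 Adult female Sprague-Dawley rats (150 g at start) with unilateral sciatic nerve ligation; only animals with significant allodynia were used. Drug dissolved in DMSO and diluted in PEG400 to a 200 mg/ml stock, then diluted in PEG400/PBS and given subcutaneously. Von Frey withdrawal threshold measured by the up-and-down method 2 h post-dose. n = 5 per group, vehicle controls; one-way ANOVA with Tukey post hoc tests.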

In data set [6] the target is Sodium channel protein type 2 subunit alpha (Homo sapiens) (UniProt Q99250). Put plainly: Inhibition of human NaV1.2 expressed in HEK293 cells at 10 uM using sodium currents elicited through depolarizing step from holding potential of -100 mV to +10 mV for 25 ms at 15 s intervals by whole cell patch clamp method. The data set is classed as cell-based. Put shortly: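 HEK293 cells stably expressing hNav1.2 were studied by whole-cell patch clamp at 20–22 °C with at least 75% series resistance compensation. Compound came from a 100 mM DMSO stock diluted in perfusion solution (final DMSO at most 0.1%). It was applied after a 3 min control period until current reached steady state. Result expressed as mean percent block ± SEM.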
Chain of Sodium channel protein type 2 subunit alpha (Homo sapiens) (Q99250 whole entry, looked up, the tested form may be a part): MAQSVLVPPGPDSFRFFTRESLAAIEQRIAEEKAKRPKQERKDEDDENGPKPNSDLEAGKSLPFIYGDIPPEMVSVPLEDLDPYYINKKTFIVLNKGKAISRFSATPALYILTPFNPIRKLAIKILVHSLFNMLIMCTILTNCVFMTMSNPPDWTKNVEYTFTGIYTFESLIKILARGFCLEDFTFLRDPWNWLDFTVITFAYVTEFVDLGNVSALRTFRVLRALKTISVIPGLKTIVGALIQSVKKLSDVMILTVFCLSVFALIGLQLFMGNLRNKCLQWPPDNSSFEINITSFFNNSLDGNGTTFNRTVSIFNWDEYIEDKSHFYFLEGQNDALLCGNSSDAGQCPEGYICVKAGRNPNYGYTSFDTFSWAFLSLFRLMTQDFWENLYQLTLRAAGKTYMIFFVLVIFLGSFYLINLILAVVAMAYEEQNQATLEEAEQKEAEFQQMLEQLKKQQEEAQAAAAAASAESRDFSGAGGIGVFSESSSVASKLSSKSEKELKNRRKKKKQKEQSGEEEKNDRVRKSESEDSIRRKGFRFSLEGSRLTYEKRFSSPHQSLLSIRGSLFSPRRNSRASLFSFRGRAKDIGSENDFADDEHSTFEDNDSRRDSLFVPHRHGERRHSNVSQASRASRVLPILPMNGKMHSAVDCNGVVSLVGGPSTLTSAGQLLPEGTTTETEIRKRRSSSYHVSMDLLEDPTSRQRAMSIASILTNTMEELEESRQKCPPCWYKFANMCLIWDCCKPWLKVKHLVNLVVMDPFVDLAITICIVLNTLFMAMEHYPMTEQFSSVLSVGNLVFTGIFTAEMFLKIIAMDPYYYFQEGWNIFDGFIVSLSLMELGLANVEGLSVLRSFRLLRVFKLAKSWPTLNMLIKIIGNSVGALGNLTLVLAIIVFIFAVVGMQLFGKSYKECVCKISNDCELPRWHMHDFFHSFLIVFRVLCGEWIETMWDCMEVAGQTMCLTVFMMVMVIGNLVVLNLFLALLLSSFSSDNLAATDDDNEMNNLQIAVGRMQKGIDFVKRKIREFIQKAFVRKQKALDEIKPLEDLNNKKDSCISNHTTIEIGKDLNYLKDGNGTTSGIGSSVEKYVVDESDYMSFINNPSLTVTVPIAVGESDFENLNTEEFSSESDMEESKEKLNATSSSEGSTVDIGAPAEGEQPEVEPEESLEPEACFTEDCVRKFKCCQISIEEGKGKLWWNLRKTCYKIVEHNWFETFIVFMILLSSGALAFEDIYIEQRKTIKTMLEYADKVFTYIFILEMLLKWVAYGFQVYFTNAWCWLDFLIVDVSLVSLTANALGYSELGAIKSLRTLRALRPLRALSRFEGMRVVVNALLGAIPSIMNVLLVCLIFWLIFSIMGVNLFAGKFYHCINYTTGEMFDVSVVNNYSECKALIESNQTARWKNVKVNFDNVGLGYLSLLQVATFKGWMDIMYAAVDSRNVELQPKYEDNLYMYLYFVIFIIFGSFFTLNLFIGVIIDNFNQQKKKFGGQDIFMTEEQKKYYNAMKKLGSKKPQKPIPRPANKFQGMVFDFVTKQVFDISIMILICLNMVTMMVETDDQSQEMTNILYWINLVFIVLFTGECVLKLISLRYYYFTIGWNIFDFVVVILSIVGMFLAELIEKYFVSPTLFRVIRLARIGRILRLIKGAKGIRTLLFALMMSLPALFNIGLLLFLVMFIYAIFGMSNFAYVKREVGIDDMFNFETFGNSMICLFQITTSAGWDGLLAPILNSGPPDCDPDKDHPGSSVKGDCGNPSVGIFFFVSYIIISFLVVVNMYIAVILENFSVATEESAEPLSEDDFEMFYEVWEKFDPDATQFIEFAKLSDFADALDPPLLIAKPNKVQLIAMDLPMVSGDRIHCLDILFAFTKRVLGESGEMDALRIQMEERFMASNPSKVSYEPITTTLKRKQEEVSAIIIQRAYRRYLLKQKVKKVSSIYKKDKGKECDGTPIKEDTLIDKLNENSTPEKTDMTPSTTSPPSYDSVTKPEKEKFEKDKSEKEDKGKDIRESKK

A short description of data set [7]: Drug localization in Sprague-Dawley rat dorsal root ganglions at 100 uM using dansylated compound by two photon confocal microscopy. The format is ADME, tissue-based, Dorsal root ganglion.
Data set [8] has as its system Rattus norvegicus. As to the kind of experiment: Antinociceptive effect in Sprague-Dawley rat model of sciatic nerve constriction-induced neuropathic pain model assessed as reduction in threshold to von Frey filaments applied to affected hind paw at 50 mg/kg, sc measured 2 hrs post dose. The format is functional, organism-based. Also noted: dose 50 mg/kg. Put shortly: as §1

Calls of active or inactive are those of the source.

Regarding `CCCCCCCC1(c2cccc(Cl)c2)C(=O)N=C(SC)N1C` (centres undefined), the inhibition in data set [1] came out at 18%. As to `CCCCCCCC(O)(c1cccc(Cl)c1)c1cccc(OC)c1` (centres undefined), the inhibition in data set [1] is 51%.

In data set [1], `C=CCCCCCC1(c2cccc(Cl)c2)NC(=O)NC1=O` (centres undefined) yielded an inhibition of 79%. On the same count and under the same terms, as for `O=C1NC(=O)C(CCCCCC2CC2)(c2cccc(Cl)c2)N1` (centres undefined), the figure is 87%; as for `C=CCCCCCC(O)(C(N)=O)c1cccc(Cl)c1` (centres undefined), 86%. In data set [1], `C=CCN1C(=O)NC(CCCCCCC)(c2cccc(Cl)c2)C1=O` (centres undefined) yielded an inhibition of 83%. For `NCC1(CC(=O)O)CCCCC1`, the result in data set [2] was Active. Consider `CCCCCCCC1(c2cccc(Cl)c2)OC(C)(C)OC1=O` (centres undefined), for which the inhibition in data set [1] was found to be 27%. Same read-out and setting: as for `CC(C)=CCCC(C)CCC(O)(C(N)=O)c1cccc(Cl)c1` (centres undefined), the figure is 40%. For `CCCCCCCC(O)(C(N)=O)c1cccc(Cl)c1` (centres undefined), in data set [1], the inhibition worked out at 48%. In data set [1], `CCCCCCCC1(c2cccc(Cl)c2)NC(=O)N(CCc2ccccc2)C1=O` (centres undefined) yielded an inhibition of 17%. In turn, `CCCCCCCC1(c2cccc(Cl)c2)NC(SC)=NC1=O` (centres undefined) returned an inhibition in data set [1] of 51%.

With `CCCCCCCC1(c2cccc(Cl)c2)NC(=S)NC1=O` (centres undefined), the inhibition in data set [1] was 67%.

`CCCCCCCC1(c2cccc(Cl)c2)NC(=O)N(Cc2ccccc2)C1=O` (centres undefined) registered an inhibition in data set [1] of 72%.

Consider `O=C1NC(=O)C(c2ccccc2)(c2ccccc2)N1` [PHENYTOIN], for which the result in data set [3] and in data set [4] was Active. In data set [1], this molecule had an inhibition of 28%. For `CCCCCCCC(O)(c1cccc(Cl)c1)c1ccc(F)c(F)c1` (centres undefined), the inhibition in data set [1] was found to be 42%. Molecule `C=CCCCCCC1(c2cccc(Cl)c2)NC(=O)N(CC=C)C1=O` (centres undefined) displayed an inhibition in data set [1] of 72%. On to `CCCCCCCC(O)(c1cccc(Cl)c1)c1ccc(C)cn1` (centres undefined), for which the inhibition in data set [1] turned out to be 41%. The same measure, in the same setting: as for `C#C/C(=C\CCCCCC)c1cccc(Cl)c1`, the figure is 32%. On the same count and under the same terms, under `CC(C)=CCC/C(C)=C/CC(O)(C(N)=O)c1cccc(Cl)c1` (centres undefined) stands 84%; under `C#CC(O)(CCCCCCC)c1cccc(Cl)c1` (centres undefined), 78%. In the case of `CCCCCCCC1(c2cccc(Cl)c2)NC(=O)N(Cc2cccc(F)c2)C1=O` (centres undefined), in data set [1], the inhibition worked out at 71%. `CCCCCCCC(O)(c1cc(F)cc(F)c1)c1cccc(Cl)c1` (centres undefined) came in with an inhibition in data set [1] of 35%. In data set [1], `CCCCCCCC1(c2cccc(Cl)c2)NC(=O)N(CC2CC2)C1=O` (centres undefined) came in with an inhibition of 78%. The same measure, in the same setting: under `NC(=O)C(O)(CCCCOCc1ccccc1)c1cccc(Cl)c1` (centres undefined) stands 52%; under `CCCCCCCC(O)(c1cccc(Cl)c1)c1cc(C(F)(F)F)cc(C(F)(F)F)c1` (centres undefined), 8%.

In data set [1], `CCCCCCCC(O)(c1cccc(Cl)c1)c1cc(F)cc(OC)c1` (centres undefined) came in with an inhibition of 56%. On the same count and under the same terms, under `O=C1NC(=O)C(CCCCCC2CO2)(c2cccc(Cl)c2)N1` (centres undefined) stands 28%; under `CCCCCCCC(O)(c1cccc(Cl)c1)c1ccccn1` (centres undefined), 28%. With `CN(C)c1cccc2c(S(=O)(=O)NCCCCCC3(c4cccc(Cl)c4)NC(=O)NC3=O)cccc12` (centres undefined), the result in data set [5] and in data set [8] was Active. Moreover, the inhibition was determined as 59% in data set [6] and 86% in data set [1]. For the same molecule, the outcome in data set [3] and in data set [4] was inactive. Moreover, the Drug uptake entry in data set [7] is “Active”. Take `CCCCCCCC1(c2cccc(Cl)c2)NC(=O)NC1=O` (centres undefined): the result in data set [5] and in data set [8] was Active. The inhibition was 31% in data set [6] and 70% in data set [1]. Molecule `O=C1NC(=O)C(CCCOCc2ccccc2)(c2cccc(Cl)c2)N1` (centres undefined) had an inhibition in data set [1] of 71%. Molecule `C#CCN1C(=O)NC(CCCCCCC)(c2cccc(Cl)c2)C1=O` (centres undefined) displayed an inhibition in data set [1] of 57%.

The record behind these values is ChEMBL document CHEMBL2069248, “Synthesis and biological evaluation of a fluorescent analog of phenytoin as a potential inhibitor of neuropathic pain and imaging agent” (Bioorg Med Chem, 2012).
